Kir21 inh – inhibitors of mouse Kir2.1 inward-rectifier potassium channel | 310,000 tested, 0.85% active | HEK293-Kir2.1, FluxOR thallium flux fluorescence; hits give low values | AID 1672 | P35561 | B-score at 10 µM;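 active = fluorescence ratio B-score at or below minus 3 SD of library scores, with starting-brightness B-score within 2 SD, cut at about -4.2 in these data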;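 also: channel flux triggered by added potassium and thallium sulfate stimulus; B-score of peak minus minimum fluorescence over baseline after thallium stimulus; more negative B-score means stronger Kir2.1 block with less thallium influx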
Target sequence (P35561 whole entry, looked up): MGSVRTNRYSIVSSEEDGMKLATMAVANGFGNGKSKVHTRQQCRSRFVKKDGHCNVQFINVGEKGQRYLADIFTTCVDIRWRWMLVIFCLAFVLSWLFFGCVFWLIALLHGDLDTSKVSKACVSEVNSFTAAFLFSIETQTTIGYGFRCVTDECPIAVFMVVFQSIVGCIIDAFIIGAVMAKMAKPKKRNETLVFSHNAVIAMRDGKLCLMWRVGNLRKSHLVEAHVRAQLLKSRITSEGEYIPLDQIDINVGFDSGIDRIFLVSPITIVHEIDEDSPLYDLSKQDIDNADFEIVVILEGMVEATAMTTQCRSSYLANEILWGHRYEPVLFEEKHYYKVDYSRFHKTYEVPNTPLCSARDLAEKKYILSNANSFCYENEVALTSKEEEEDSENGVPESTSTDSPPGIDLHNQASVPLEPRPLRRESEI
TRPC4 block – inhibitors of mouse TRPC4 channel; Q9QUQ5; 300,000 tested, 0.39% active; B-score at 10 µM; HEK293 TRPC4beta/mu-opioid, DAMGO-evoked Fluo4 calcium flux; hits give low values;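 active = B-score over 3 SD under the library average, no early fluorescence shift, positive overall ratio signal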
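Assay system: HEK293 cells with stable TRPC4beta plus mu-opioid receptor expression. Dosing: single dose. Measured by: Fluo4 Ca2+ flux fluorescence. Also added: DAMGO in two steps, submaximal then maximal. Read-out: B score from integrated Fluo4 fluorescence ratio.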
TRPC6 act – activators of mouse TRPC6 channel. HEK293-TRPC6 membrane potential dye fluorescence; hits give high values. B-score at 10 µM. 310,000 tested, 0.13% active. AID 2550;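 active = B-score of the integrated fluorescence ratio above library mean plus 3 SD, and starting fluorescence ratio within library mean plus 5 SD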;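 also: higher score means more depolarization so channel activation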
TRPC4 potent – allosteric potentiators of mouse TRPC4 channel. HEK293 TRPC4beta/mu-opioid, DAMGO EC20, Fluo-4 Ca2+ flux; hits give high values. B-score at 10 µM. 310,000 tested, 0.42% active;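 active = B-score of calcium response area above 5 SD of library B-scores, with initial fluorescence ratio within 5 SD of library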
TRPC4 act – opens the mouse TRPC4 cation channel. Q9QUQ5. HEK293 TRPC4beta/mu-opioid, Fluo4 calcium fluorescence; hits give high values. B-score at 10 µM. 310,000 tested, 0.49% active;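 active = B-score above 5 SD of library B-scores, and initial fluorescence ratio not above library mean plus 5 SD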;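 also: positive B-score marks a calcium rise read as TRPC4 activation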
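Assay system: HEK293 cells stably co-expressing mouse TRPC4beta and mu-opioid receptor / Timing: Fluo4 dye loading 45 min at room temperature, 110 s recording / Signal: Fluo4 calcium-sensitive dye fluorescence, kinetic, 1 Hz baseline / Read-out: integrated baseline-normalised fluorescence ratio, converted to per-well B score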
TRPC6 inh – blocks the mouse TRPC6 cation channel | Q61143 | HEK293-TRPC6, membrane potential dye, ACh-evoked depolarization; hits give low values | B-score at 10 µM | 310,000 tested, 1.1% active;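 active = B-score under library mean minus 3 SD, initial fluorescence not abnormally high, positive integrated signal ratio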;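 also: B-score derived from integrated fluorescence ratio over the kinetic read; more negative B-score means stronger inhibition of depolarization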
Of the large screens only hits and unclear results are named; the others gave an inactive call. Compounds with a hit are over-represented: about 3% of the library has one in this group of screens.

CN(C)C(=O)c1ccc(Nc2nnc(-c3ccc(O)cc3)c3ccccc23)cc1	TRPC4 act 60
O=c1oc2ccc3ccccc3c2cc1-c1nnc(-c2ccccc2)o1	TRPC4 block -6
COc1ccc(NC(=S)N2CCN(S(=O)(=O)c3ccccc3)CC2)cc1	none
CCN1CCN(c2ccc(S(=O)(=O)N3CCCCC3)cc2NC(=O)c2cccc(C(F)(F)F)c2)CC1	TRPC4 potent 29
CN(C(=O)C(Cl)Cl)c1ccc(OC(=O)c2ccco2)cc1	Kir21 inh -4.69
Cc1ccc2sc(N(CCCN(C)C)C(=O)c3nc4ccccc4s3)nc2c1C	none
CCN(CC)CCCNC(=O)c1cc2c(-c3ccc(Cl)cc3)nn(C)c2s1	TRPC4 potent 16, TRPC4 act 72
COc1ccc(CCn2c(=S)[nH]c3cc(C(=O)N4CCOCC4)ccc3c2=O)cc1OC	TRPC4 potent 20
CCOC(=O)C1(C)/C(=N/Nc2ccc(Cl)cc2)C(=O)C(=O)N1c1ccccc1 (stereo unspecified)	none
Cc1c(N2C(=O)/C(=C\C3CC=CCC3)SC2=S)c(=O)n(-c2ccccc2)n1C (stereo unspecified)	TRPC4 potent 17
CCCOC(=O)c1ccc(OC(=O)c2ccco2)cc1	Kir21 inh -4.4
Cc1ccc(SSc2cc(C)ccc2N)c(N)c1	none
CCOc1ccc(Nc2cc(=O)oc3ccccc23)cc1	none
COc1ccc(OC)c(NC(=O)COC(=O)Cc2ccc(-c3ccccc3)cc2)c1	TRPC4 potent 21
NC(N)=NN=C1CCCCCCCCCCC1	Kir21 inh -11, TRPC4 act 49
CC(c1ccon1)N(C)C(=O)CCc1nnc(C2(c3ccc(Cl)cc3)CCC2)o1 (stereo unspecified)	Kir21 inh -4.9
CCOC(=O)N1CCN(C(=O)/C=C/c2c(C)nn(-c3ccc(F)cc3)c2Cl)CC1	none
COc1ccc(NC(=O)Nc2cnccn2)c(OC)c1	none
CCCN(CCC(=O)Nc1ccccc1F)CC1CC1	none
S=C(Nc1ccccc1)Nc1cc(Cl)ccc1Oc1ccccc1	TRPC4 block -6
CCCCCCCNC(=O)C1(CC2CC(c3cccc(Br)c3)=NO2)CCN(C(=O)c2ccccc2)CC1 (stereo unspecified)	none
Cc1cc(N2CCN(C)CC2)nc2ccc(NC(=O)CCC(=O)NCCC(C)C)cc12	none
Clc1ccc2c(c1)Nc1ccccc1CC2	none
CCSc1nc2sc3c(c2c(=O)n1-c1ccccc1)CCN(C)C3	none
Cc1ccc(-c2c[n+](Cc3ccc(Cl)c(Cl)c3)c3n2CCC3)cc1	TRPC4 block -8
CCCN1CCN(C(=O)c2c(Cl)cnn2C)CC1	none
Cc1ccc(NC(=O)C2(S(=O)(=O)c3ccc(Cl)cc3)CC2)c(Br)c1	none
NS(=O)(=O)c1ccc(Oc2ccc(S(N)(=O)=O)cc2)cc1	TRPC4 potent 96
CCN1C(=O)/C(=C/N(C(C)=O)c2ccccc2)N(c2ccccc2)C1=S	Kir21 inh -4.5
Cc1ccc(C)c(N2CCN(C(=O)C3CCCN(c4ncnc5c4nc4n5CCCCC4)C3)CC2)c1 (stereo unspecified)	TRPC4 potent 15
Cc1oc(-c2ccc(Cl)cc2)nc1CN1CCC(C(=O)NCc2cccnc2)CC1	none
Cc1ccccc1C(=O)c1cccn1CC(=O)NCC(C)c1ccccc1 (stereo unspecified)	Kir21 inh -6.4
OCC1(CCCc2ccccc2)CCN(Cc2cc(F)ccc2F)CC1	Kir21 inh -4.39, TRPC4 block -7
CCCCOc1ccc(C2C(C(=O)c3ccc(C)o3)=C(O)C(=O)N2CC2CCCO2)cc1 (stereo unspecified)	none
CC(OC(=O)CCCOc1ccccc1)C(=O)NC(N)=O (stereo unspecified)	none
COCC1CCN(Cc2cn(-c3ccccc3F)nc2-c2cc(C)sc2C)CC1	TRPC4 act 96
Cc1cccc(CC(=O)N2CCN(C(=O)c3ccco3)CC2)c1	none
CN(C)CCCN(C(=O)c1ccc(S(=O)(=O)N2CCc3ccccc3C2)cc1)c1nc2ccc(F)cc2s1	TRPC4 act 111
